From article PMC5377441 (International Journal for Parasitology: Drugs and Drug …, 2017)
Where two headings read alike, the source gives them in different places. Marks after values point to notes of the source that are not given here.

Key:
H. polygyrus [1] = test: In vitro drug uptake and elimination by H. polygyrus; format: in vitro ADME, Heligmosomoides polygyrus
T. muris [2] = test: In vitro drug uptake and elimination by T. muris; format: in vitro ADME, Trichuris muris; conditions: 24 h
adult H. polygyrus = test: In vitro drug activity against adult H. polygyrus, phenotypic readout; format: cell-based, Heligmosomoides polygyrus; conditions: 200 μM, 72 h
Method in brief: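 Adult H. polygyrus were dissected from NMRI mice from ten days post-infection onward. Four worms per drug were incubated in 2 ml at 200 μM for 72 h, with DMSO-matched worms as controls. Motility, transparency and morphology were scored from 3 (normal) to 0 (highly impaired or dead). Runs were done in duplicate and repeated once.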

[3] = format: in vivo, NMRI mice; conditions: for albendazole in small intestinal mucosa / albendazole in stomach content: intraperitoneal 100 mg/kg, 2 h
H. polygyrus [4] = test: Uptake of albendazole and its metabolites by H. polygyrus in vivo; parameters: species or system Heligmosomoides polygyrus in NMRI mice; conditions: for albendazole in worms: oral 100 mg/kg, average
Method in brief: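 Female NMRI mice were infected by oral gavage with 80 H. polygyrus L3. Groups received 100 mg/kg albendazole, albendazole after 50 mg/kg ABT given 16 h earlier, or albendazole sulfoxide, orally or intraperitoneally. Four mice per time point were killed at 2, 5 or 8 h (intraperitoneal groups at 2 h only). Worms were recovered, and drug was quantified by HPLC-UV/vis and reported per ten worms.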

[5] = format: in vivo, C57BL/10 mice
T. muris [6] = test: Drug uptake by T. muris in vivo; parameters: species or system Trichuris muris in C57BL/10 mice; conditions: in vivo
H. polygyrus [7] = conditions: oral 100 mg/kg, ref Unpublished data, 100 mg/kg, cited from earlier work
adult T. muris = conditions: incubation at >600 μM, 72 h; ref Keiser et al., 2012; cited from earlier work
T. muris [8] = conditions: oral 300 mg/kg; ref Keiser et al., 2013; cited from earlier work
hookworm infections = conditions: single oral dosage; ref Keiser and Utzinger, 2008; cited from earlier work
trichuriasis = conditions: ref Keiser and Utzinger, 2008; cited from earlier work

SMILES: CCCS(=O)(=O)c1ccc2nc(NC(=O)OC)[nH]c2c1 [Albendazole sulfone, albendazole sulfone]
- albendazole sulfoxide detected in worms (H. polygyrus [1]; incubation 5 to 100 μM, 24 h, range or mean over the concentrations): 15 nmol/10 worms
- albendazole sulfone detected in worms (H. polygyrus [1]; incubation 5 to 100 μM, 24 h, range, mean or maximum over the concentrations): 33 nmol/10 worms
- ABZSO2 in worms (H. polygyrus [1]; incubation at 5 μM, 24 h): 33 ± 10 nmol/10 worms
- ABZSO in medium (H. polygyrus [1]; incubation at 5 μM, 24 h): 0.2 ± 0.1 µM
- ABZSO in worms (H. polygyrus [1]; incubation at 5 μM, 24 h): 19 ± 10 nmol/10 worms
- ABZSO2 in worms (H. polygyrus [1]; incubation at 10 μM, 24 h): 51 ± 23 nmol/10 worms
- ABZSO in medium (H. polygyrus [1]; incubation at 10 μM, 24 h): 0.2 ± 0.1 µM
- ABZSO in worms (H. polygyrus [1]; incubation at 10 μM, 24 h): 19 ± 3 nmol/10 worms
- ABZSO2 in worms (H. polygyrus [1]; incubation at 25 μM, 24 h): 23 ± 8 nmol/10 worms
- ABZSO in medium (H. polygyrus [1]; incubation at 25 μM, 24 h): 0.4 ± 0.0 µM
- ABZSO in worms (H. polygyrus [1]; incubation at 25 μM, 24 h): 13 ± 11 nmol/10 worms
- ABZSO2 in worms (H. polygyrus [1]; incubation at 50 μM, 24 h): 30 ± 20 nmol/10 worms
- ABZSO in medium (H. polygyrus [1]; incubation at 50 μM, 24 h): 0.3 ± 0.0 µM
- ABZSO in worms (H. polygyrus [1]; incubation at 50 μM, 24 h): 9 ± 5 nmol/10 worms
- ABZSO2 in worms (H. polygyrus [1]; incubation at 75 μM, 24 h): 31 ± 8 nmol/10 worms
- ABZSO in medium (H. polygyrus [1]; incubation at 75 μM, 24 h): 0.3 ± 0.0 µM
- ABZSO in worms (H. polygyrus [1]; incubation at 75 μM, 24 h): 16 ± 11 nmol/10 worms
- ABZSO2 in worms (H. polygyrus [1]; incubation at 100 μM, 24 h): 33 ± 21 nmol/10 worms
- ABZSO in medium (H. polygyrus [1]; incubation at 100 μM, 24 h): 0.2 ± 0.0 µM
- ABZSO in worms (H. polygyrus [1]; incubation at 100 μM, 24 h): 16 ± 8 nmol/10 worms
- albendazole in the parasite and the culture medium (T. muris [2]; incubation 5-100 μM): neither detected
- albendazole sulfoxide in the parasite and the culture medium (T. muris [2]; incubation 5-100 μM): neither detected
- ABZSO2 in worms (T. muris [2]; incubation at 5 μM): 122 ± 45 nmol/10 worms
- ABZSO2 in worms (T. muris [2]; incubation at 10 μM): 185 ± 55 nmol/10 worms
- ABZSO2 in worms (T. muris [2]; incubation at 25 μM): 421 ± 171 nmol/10 worms
- ABZSO2 in worms (T. muris [2]; incubation at 50 μM): 780 ± 258 nmol/10 worms
- ABZSO2 in worms (T. muris [2]; incubation at 75 μM): 1127 ± 451 nmol/10 worms
- ABZSO2 in worms (T. muris [2]; incubation at 100 μM): 1348 ± 447 nmol/10 worms
- Drug effect (reduction of parasite viability) (adult H. polygyrus): 40% [200 μM]
- Drug effect (reduction of parasite viability) (adult H. polygyrus; listed as albendazole sulfone): 40%

SMILES: CCC[S+]([O-])c1ccc2[nH]c(NC(=O)OC)nc2c1 (centres unmarked) [Albendazole sulfoxide, albendazole sulfoxide]
- albendazole in the culture medium (H. polygyrus [1]; incubation 5 to 100 μM, 24 h): Neither albendazole nor albendazole sulfone could be quantified
- albendazole sulfone in the culture medium (H. polygyrus [1]; incubation 5 to 100 μM, 24 h): Neither albendazole nor albendazole sulfone could be quantified
- Drug effect (reduction of parasite viability) (adult H. polygyrus): 60% [200 μM]
- Drug effect (reduction of parasite viability) (adult H. polygyrus; listed as albendazole sulfoxide): 60%
- albendazole in small intestinal mucosa [3]: no albendazole was detected
- albendazole in stomach content [3]: no albendazole was detected
- albendazole sulfoxide in plasma, compared to the albendazole treatment ([3]; oral 100 mg/kg, 5 h): 5.2 fold
- albendazole sulfoxide in the mucosa of the small intestine ([3]; oral 100 mg/kg, 5 h): 137 µmol/g
- albendazole sulfoxide in the mucosa of the small intestine ([3]; oral 100 mg/kg, other time points (2 and 8 h)): below 27 μmol/g
- albendazole in worms (H. polygyrus [4]): No albendazole was detected

SMILES: CCCSc1ccc2nc(NC(=O)OC)[nH]c2c1 [Albendazole, albendazole]
- albendazole sulfone in the culture medium (H. polygyrus [1]; incubation 5 to 100 μM, 24 h): could not be quantified
- ABZ in worms (H. polygyrus [1]; incubation at 5 μM, 24 h): 13 ± 6 nmol/10 worms
- ABZ in worms (H. polygyrus [1]; incubation at 10 μM, 24 h): 16 ± 5 nmol/10 worms
- ABZ in worms (H. polygyrus [1]; incubation at 25 μM, 24 h): 5 ± 8 nmol/10 worms
- ABZ in worms (H. polygyrus [1]; incubation at 50 μM, 24 h): 28 ± 4 nmol/10 worms
- albendazole in worms, plateau (H. polygyrus [1]; incubation at 50 μM, longer than 8 h): 29 nmol/10 worms
- ABZ in worms (H. polygyrus [1]; incubation at 75 μM, 24 h): 55 ± 49 nmol/10 worms
- ABZ in worms (H. polygyrus [1]; incubation at 100 μM, 24 h): 10 ± 21 nmol/10 worms
- albendazole sulfone in the culture medium (T. muris [2]; incubation 5 to 100 μM): not detected
- ABZ in worms (T. muris [2]; incubation at 5 μM): 94 ± 44 nmol/10 worms
- ABZ in worms (T. muris [2]; incubation at 10 μM): 176 ± 83 nmol/10 worms
- ABZ in worms (T. muris [2]; incubation at 25 μM): 263 ± 173 nmol/10 worms
- ABZ in worms (T. muris [2]; incubation at 50 μM): 551 ± 528 nmol/10 worms
- ABZ in worms (T. muris [2]; incubation at 75 μM): 598 ± 336 nmol/10 worms
- ABZ in worms (T. muris [2]; incubation at 100 μM): 641 ± 467 nmol/10 worms
- Drug effect (reduction of parasite viability) (adult H. polygyrus): 50% [200 μM]
- Drug effect (reduction of parasite viability) (adult H. polygyrus; listed as albendazole): 50%
- albendazole in small intestinal mucosa [3]: not found
- albendazole in stomach content [3]: 2217 µmol/g
- albendazole in the mucosa ([3]; oral 100 mg/kg, 8 h): 13 µmol/g
- albendazole in large intestine content ([3]; oral 100 mg/kg, end of the decrease over time (2-8 h)): 99 µmol/g
- albendazole in large intestine content ([3]; oral 100 mg/kg, start of the decrease over time (2-8 h)): 462 µmol/g
- albendazole quantity in worms, maximum (H. polygyrus [4]; in vivo, 100 mg/kg): up to 10 nmol per ten H. polygyrus
- albendazole in worms (H. polygyrus [4]): 6.2 nmol/10 worms
- albendazole in stomach content ([5]; intraperitoneal 100 mg/kg, 2 h): 139 µmol/g
- albendazole in the mucosa of the large intestine ([5]; intraperitoneal 100 mg/kg, 2 h): 8 µmol/g
- albendazole in small intestine content ([5]; oral 100 mg/kg, 5 and 8 h): around 5 μmol/g
- albendazole in large intestinal content ([5]; oral 100 mg/kg, 2 h): 208 µmol/g
- albendazole in small intestine content ([5]; oral 100 mg/kg, 2 h): 394 µmol/g
- albendazole in the mucosa of the small intestine ([5]; oral 100 mg/kg, 2 h): 5 µmol/g
- albendazole in large intestinal content ([5]; oral 100 mg/kg, 5 h): 57 µmol/g
- albendazole in large intestinal content ([5]; oral 100 mg/kg, 8 h): 16 µmol/g
- albendazole in stomach content ([5]; oral 100 mg/kg, average between 2 and 8 h): 114 µmol/g
- drug quantity in worms, maximum (T. muris [6]): up to 31 nmol per ten T. muris
- Worm burden reduction (H. polygyrus [7]): 100% [100 mg/kg] ^a
- Worm burden reduction (H. polygyrus [7]; listed as albendazole): 100%
- Drug effect (adult T. muris): <50% ^b
- Worm burden reduction (T. muris [8]): 42% [300 mg/kg] ^c
- cure rate (hookworm infections): 72%
- cure rate (trichuriasis): below 36%
